This passage reports inhibition results from ChEMBL document CHEMBL5390275, “Molecular Graph-Based Deep Learning Algorithm Facilitates an Imaging-Based Strategy for Rapid Discovery of Small Molecules Modulating Biomolecular Condensates” (J Med Chem, 2023).

In experiment [1] the test system is TAR DNA-binding protein 43 (Homo sapiens), Q13148 [K181E]. Nature of the experiment: Inhibition of doxycycline induced TDP-43 K181E mutant anisosomes formation in human U2OS cells expressing ALS-causing TDP-43 K181E mutant anisosomes assessed as change in TDP-43 droplets morphology at 1 to 10 uM incubated for 24 hrs by fluorescence imaging analysis. Conditions: dose 1-10 µM. It is filed as cell-based. An outline of the steps: (§1)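 U2OS cells stably expressing inducible TDP-43 K181E or NCOR2 anisosomes, treated with compound for 24 h (10uM, or a concentration series), then fixed and imaged; fraction of demixing cells quantified from fluorescent images.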

The target in experiment [2] is TAR DNA-binding protein 43 (Homo sapiens) (UniProt Q13148). The experiment is described as follows: Inhibition of human TDP-43 in human SH-SY5Y cells assessed a splicing changes in normal STMN2 mRNA at 10 uM incubated for 24 hrs by qPCR analysis. In kind it is cell-based. Summed up: (§2)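 SH-SY5Y neuron-like cells (DMEM/F12, 10% FBS) given compound at 10uM final for 24 h; total RNA then harvested and normal and cryptic spliced STMN2 mRNA quantified by real-time PCR.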
(In general: Real-time PCR tracks product formation cycle by cycle.)

In experiment [3] the target is Nuclear receptor corepressor 2 (Homo sapiens) (UniProt Q9Y618). The experiment is described as follows: Inhibition of doxycycline induced NCOR2 anisosomes formation in human U2OS cells expressing ALS-causing NCOR2 anisosomes assessed as change in NCOR2 droplets morphology at 10 uM incubated for 24 hrs by fluorescence imaging analysis. In kind it is cell-based. An outline of the steps: as §1

Experiment [4] concerns DLD-1. Nature of the experiment: Inhibition of sodium arsenite induced stress granule formation in human DLD-1 cells at 10 uM incubated for 24 hrs followed by sodium arsenite stimulation for 1 hr by G3BP1 staining based immunostaining analysis. It is filed as functional, cell-based. An outline of the steps:
(§3)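 DLD1 cells on glass-bottom plates treated with compound at 10uM for 24 h, then 250uM sodium arsenite for 1 h; DMSO control. Fixed in 4% PFA 10 min RT, permeabilized, blocked (5% BSA, 0.1% Triton X-100), stained with anti-G3BP1 and anti-NPM1 (1:100, 1 h RT), secondaries 1:1000 30 min, DAPI; spinning-disc confocal max-projection images analysed.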

Experiment [5] relates to DLD-1. Nature of the experiment: Inhibition of doxycycline induced TDP-43 2KQ mutant anisosomes formation in human DLD-1 cells expressing TDP-43 2KQ mutant anisosomes at 10 uM incubated for 24 hrs by fluorescence imaging analysis. In kind it is cell-based. An outline of the steps: (§4)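 Stable lentivirally transduced DLD1 (single-cell clones sorted by fluorescence) or U2OS lines expressing inducible TDP-43 anisosomes; plated 4000 cells/well, overnight, then compound 24 h; cells fixed, fluorescent anisosomes imaged on ImageExpress HTai and anisosome number per cell quantified.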

For a further experiment, the system named is U2OS. The experiment is described as follows: Inhibition of doxycycline induced TDP-43 2KQ mutant anisosomes formation in human U2OS cells expressing TDP-43 2KQ mutant anisosomes at 10 uM incubated for 24 hrs by fluorescence imaging analysis. It is filed as cell-based. Summed up:
as §4

Experiment [6] concerns DLD-1. The experiment is described as follows: Inhibition of sodium arsenite stimulated human DLD-1 cells assessed as change in nucleolus morphology at 10 uM incubated for 24 hrs followed by sodium arsenite stimulation for 1 hr by NPM1 staining based immunostaining analysis. In kind it is functional, cell-based. Summed up: as §3
The next experiment has as its system SH-SY5Y. Nature of the experiment: Inhibition of TDP-43 2KQ mutant in human SH-SY5Y cells assessed a splicing changes in cryptic STMN2 mRNA at 10 uM incubated for 24 hrs by qPCR analysis. In kind it is cell-based. An outline of the steps:
as §2

Each structure is given as a SMILES string. Activity calls are given as the source filed them. The rule behind the calls is not given here.

Chain of Nuclear receptor corepressor 2 (Homo sapiens) (Q9Y618 whole entry): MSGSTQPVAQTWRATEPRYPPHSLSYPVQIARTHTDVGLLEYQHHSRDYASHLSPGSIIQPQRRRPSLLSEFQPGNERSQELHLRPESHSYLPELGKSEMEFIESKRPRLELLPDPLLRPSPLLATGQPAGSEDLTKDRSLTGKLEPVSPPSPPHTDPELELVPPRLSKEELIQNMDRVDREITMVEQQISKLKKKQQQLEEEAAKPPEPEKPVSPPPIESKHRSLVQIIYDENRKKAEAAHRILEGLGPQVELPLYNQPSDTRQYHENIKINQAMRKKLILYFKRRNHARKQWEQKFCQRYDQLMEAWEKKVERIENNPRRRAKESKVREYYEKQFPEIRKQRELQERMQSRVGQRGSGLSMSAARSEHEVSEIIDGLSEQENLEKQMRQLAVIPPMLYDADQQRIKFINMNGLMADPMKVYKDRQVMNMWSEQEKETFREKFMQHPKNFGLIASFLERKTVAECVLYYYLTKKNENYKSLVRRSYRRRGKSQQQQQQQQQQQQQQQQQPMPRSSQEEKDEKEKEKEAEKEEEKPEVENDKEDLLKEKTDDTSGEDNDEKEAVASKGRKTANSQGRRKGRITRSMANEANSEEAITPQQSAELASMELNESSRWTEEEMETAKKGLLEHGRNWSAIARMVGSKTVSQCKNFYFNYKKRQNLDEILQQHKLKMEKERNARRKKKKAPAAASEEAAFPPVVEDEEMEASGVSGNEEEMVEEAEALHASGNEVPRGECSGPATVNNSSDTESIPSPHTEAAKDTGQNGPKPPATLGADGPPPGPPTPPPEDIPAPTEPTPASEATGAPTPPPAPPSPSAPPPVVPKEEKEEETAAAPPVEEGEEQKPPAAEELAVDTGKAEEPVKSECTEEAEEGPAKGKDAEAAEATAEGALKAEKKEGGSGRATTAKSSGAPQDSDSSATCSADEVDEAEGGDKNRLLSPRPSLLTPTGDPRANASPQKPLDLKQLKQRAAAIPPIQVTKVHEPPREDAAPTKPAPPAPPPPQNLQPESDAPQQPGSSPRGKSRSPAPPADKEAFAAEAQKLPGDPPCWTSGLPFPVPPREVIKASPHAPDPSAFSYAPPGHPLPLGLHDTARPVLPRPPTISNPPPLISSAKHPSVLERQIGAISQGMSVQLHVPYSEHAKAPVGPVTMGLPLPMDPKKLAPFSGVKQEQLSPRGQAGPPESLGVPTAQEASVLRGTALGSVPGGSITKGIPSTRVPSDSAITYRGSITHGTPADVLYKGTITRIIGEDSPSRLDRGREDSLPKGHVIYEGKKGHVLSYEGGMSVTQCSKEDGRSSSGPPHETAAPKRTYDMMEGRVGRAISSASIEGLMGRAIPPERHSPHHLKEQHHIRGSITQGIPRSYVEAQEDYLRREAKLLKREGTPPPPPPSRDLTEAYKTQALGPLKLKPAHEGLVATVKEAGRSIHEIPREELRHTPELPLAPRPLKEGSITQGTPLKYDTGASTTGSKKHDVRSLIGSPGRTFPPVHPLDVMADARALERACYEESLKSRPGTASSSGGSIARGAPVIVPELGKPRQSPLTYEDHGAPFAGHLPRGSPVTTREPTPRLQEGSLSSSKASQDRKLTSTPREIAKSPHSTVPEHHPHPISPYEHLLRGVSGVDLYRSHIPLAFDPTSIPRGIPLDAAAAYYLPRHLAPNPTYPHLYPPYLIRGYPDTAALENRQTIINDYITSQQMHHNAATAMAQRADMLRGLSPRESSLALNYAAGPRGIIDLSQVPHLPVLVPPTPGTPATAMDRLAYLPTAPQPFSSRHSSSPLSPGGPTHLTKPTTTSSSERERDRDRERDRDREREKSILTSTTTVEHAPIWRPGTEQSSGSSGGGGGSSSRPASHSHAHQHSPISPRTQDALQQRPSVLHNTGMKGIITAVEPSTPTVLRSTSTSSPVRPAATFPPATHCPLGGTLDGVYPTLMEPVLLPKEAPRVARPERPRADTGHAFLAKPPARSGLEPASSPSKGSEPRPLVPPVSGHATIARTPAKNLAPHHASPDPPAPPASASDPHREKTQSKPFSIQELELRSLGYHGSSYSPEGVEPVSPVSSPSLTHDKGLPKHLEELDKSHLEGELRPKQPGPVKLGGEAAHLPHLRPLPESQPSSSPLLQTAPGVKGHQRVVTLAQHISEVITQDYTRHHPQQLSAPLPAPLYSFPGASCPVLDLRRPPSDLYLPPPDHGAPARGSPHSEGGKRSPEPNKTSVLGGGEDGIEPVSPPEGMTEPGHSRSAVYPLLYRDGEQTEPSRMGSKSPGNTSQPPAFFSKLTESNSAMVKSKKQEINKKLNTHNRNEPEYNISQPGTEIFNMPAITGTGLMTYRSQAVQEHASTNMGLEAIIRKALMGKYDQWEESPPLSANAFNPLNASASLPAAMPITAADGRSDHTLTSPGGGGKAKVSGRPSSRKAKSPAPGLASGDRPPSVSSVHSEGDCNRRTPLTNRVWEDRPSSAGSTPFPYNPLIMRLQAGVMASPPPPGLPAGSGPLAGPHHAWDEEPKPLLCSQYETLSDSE
Chain of TAR DNA-binding protein 43 (Homo sapiens) (Q13148 whole entry, canonical isoform): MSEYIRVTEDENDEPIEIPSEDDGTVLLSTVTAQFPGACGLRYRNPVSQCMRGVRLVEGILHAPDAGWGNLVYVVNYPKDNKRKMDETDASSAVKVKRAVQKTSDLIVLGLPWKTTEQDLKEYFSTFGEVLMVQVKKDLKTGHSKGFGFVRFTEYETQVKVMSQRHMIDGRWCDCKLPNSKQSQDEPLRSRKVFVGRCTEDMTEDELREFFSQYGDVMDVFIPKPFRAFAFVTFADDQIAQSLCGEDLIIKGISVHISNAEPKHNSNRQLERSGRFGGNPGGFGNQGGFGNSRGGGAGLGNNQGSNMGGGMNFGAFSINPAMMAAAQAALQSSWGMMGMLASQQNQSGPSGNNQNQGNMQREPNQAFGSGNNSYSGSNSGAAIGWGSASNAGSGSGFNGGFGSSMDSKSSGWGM
Chain of TAR DNA-binding protein 43 (Homo sapiens), Q13148 [K181E] (Q13148 whole entry K181E): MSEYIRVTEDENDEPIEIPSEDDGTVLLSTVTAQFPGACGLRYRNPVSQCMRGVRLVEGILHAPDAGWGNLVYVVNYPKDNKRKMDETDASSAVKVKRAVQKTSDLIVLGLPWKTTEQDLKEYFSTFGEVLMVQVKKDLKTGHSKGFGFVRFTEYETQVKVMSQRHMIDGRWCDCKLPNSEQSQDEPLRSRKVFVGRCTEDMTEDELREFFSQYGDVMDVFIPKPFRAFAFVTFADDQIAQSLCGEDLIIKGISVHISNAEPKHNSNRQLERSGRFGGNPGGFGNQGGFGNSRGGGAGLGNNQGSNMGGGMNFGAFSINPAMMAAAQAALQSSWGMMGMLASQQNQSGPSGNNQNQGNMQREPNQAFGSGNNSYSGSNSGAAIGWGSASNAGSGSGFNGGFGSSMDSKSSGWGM

As for `COc1ccc(NC(=O)Cn2c(SCc3ccc(F)cc3)nc3cccnc32)cc1OC`, the inhibition entry (in experiment [1]; in experiment [2]; in the experiment on DLD-1 [4]) was “inactive” each time. The inhibition entry in experiment [3] is “Active”.

As for `COc1ccc(S(=O)(=O)NCC(c2ccco2)S(=O)(=O)c2cccs2)cc1F` (centres undefined), the inhibition result (in experiment [2]; in the experiment on DLD-1 [4]) was “inactive” each time.

With `C=C1C(=O)O[C@H]2C3=C(C)CCC[C@]3(C)C(=O)C[C@@H]12`, the inhibition entry (in experiment [1]; with DLD-1 [5]; with U2OS; in experiment [3]; in the experiment with DLD-1 [4]; in the experiment on DLD-1 [6]) was “Active” throughout. For the same compound, in experiment [2], the inhibition result was “inactive”.

For `Cc1ccc(CCNc2ncnc3onc(C)c23)cc1`, the inhibition result (in experiment [2]; in the experiment with DLD-1 [5]; in the experiment with U2OS; with DLD-1 [4]) was “inactive” throughout. For the same compound, the inhibition result in the experiment on SH-SY5Y was “Active”.

Regarding `COc1ccc2[nH]c(=O)c3c(c2c1)OC(C)(C)C=C3`, the inhibition result in experiment [1] is “Dose-Dependent Effect”. In addition, the inhibition entry (in experiment [2]; in experiment [3]; in the experiment with DLD-1 [4]) was “inactive” throughout. In addition, the inhibition entry with DLD-1 [5] and in the experiment with U2OS was “Active” each time.
